TRPC6 inhibitor – inhibitors of mouse TRPC6 channel | AID 2553 | 310,000 tested, 1.1% active | B-score at 10 µM | HEK293-TRPC6, membrane potential dye, ACh-evoked depolarization; stronger effect = lower value;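 active = B-score under library mean minus 3 SD, initial fluorescence not abnormally high, positive integrated signal ratio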;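 also: B-score derived from integrated fluorescence ratio over the kinetic read; more negative B-score means stronger inhibition of depolarization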
Target sequence (Q61143 whole entry, looked up): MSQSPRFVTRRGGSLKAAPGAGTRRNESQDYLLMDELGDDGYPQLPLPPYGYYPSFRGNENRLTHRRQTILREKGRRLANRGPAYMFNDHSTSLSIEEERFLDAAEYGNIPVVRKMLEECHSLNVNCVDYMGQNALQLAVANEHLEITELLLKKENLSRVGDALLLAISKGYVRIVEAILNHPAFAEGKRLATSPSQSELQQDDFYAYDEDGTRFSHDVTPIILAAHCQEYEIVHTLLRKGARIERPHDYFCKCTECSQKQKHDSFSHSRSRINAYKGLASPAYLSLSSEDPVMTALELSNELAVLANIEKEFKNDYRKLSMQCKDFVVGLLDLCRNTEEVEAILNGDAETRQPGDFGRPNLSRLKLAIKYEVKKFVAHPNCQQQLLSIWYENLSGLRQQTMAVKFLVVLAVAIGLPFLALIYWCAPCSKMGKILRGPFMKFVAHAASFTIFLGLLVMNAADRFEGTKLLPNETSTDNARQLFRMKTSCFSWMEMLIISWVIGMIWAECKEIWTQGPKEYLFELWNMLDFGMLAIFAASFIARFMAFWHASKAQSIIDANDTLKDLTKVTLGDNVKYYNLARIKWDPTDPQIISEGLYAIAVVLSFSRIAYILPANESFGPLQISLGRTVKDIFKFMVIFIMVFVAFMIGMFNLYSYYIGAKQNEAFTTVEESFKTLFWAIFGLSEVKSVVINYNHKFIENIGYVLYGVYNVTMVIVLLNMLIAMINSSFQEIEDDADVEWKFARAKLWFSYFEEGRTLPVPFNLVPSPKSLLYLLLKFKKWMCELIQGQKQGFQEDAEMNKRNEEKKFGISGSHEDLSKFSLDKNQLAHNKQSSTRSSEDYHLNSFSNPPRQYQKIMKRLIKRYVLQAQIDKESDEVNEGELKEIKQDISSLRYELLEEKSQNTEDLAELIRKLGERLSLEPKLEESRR
TRPC4 potent – TRPC4 (mouse) allosteric potentiation; Q9QUQ5; HEK293 TRPC4beta/mu-opioid, DAMGO EC20, Fluo-4 Ca2+ flux; stronger effect = higher value; B-score at 10 µM; 310,000 tested, 0.42% active; AID 2227;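 active = B-score of calcium response area above 5 SD of library B-scores, with initial fluorescence ratio within 5 SD of library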;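 also: B-score of integrated fluorescence ratio over time as area under calcium response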
TRPC4 block – blocks the mouse TRPC4 cation channel | B-score at 10 µM | 300,000 tested, 0.39% active | Q9QUQ5 | AID 2247 | HEK293 TRPC4beta/mu-opioid, DAMGO-evoked Fluo4 calcium flux; stronger effect = lower value;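 active = B-score over 3 SD under the library average, no early fluorescence shift, positive overall ratio signal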
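System: stable TRPC4beta/mu-opioid receptor HEK293 cells; Dosing: single-point compound dosing; Measured by: Fluo4 Ca2+ flux fluorescence; Read-out basis: per-well B score of integrated baseline-normalized Fluo4 ratio.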
TRPC4 agonist – activators of mouse TRPC4 channel; Q9QUQ5; AID 2237; 310,000 tested, 0.49% active; HEK293 TRPC4beta/mu-opioid, Fluo4 calcium fluorescence; stronger effect = higher value; B-score at 10 µM;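 active = B-score above 5 SD of library B-scores, and initial fluorescence ratio not above library mean plus 5 SD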;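 also: positive B-score marks a calcium rise read as TRPC4 activation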
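Assay system: HEK293 stable line with TRPC4beta plus mu-opioid receptor. Times: dye 45 min RT, read 110 s. Measured by: kinetic Fluo4 calcium fluorescence. Measure: B score of integrated ratio. Controls: assay buffer as low control, maximal DAMGO as high control.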
TRPC6 activator – activates the mouse TRPC6 cation channel | Q61143 | HEK293-TRPC6 membrane potential dye fluorescence; stronger effect = higher value | B-score at 10 µM | 310,000 tested, 0.13% active | AID 2550;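 active = B-score of the integrated fluorescence ratio above library mean plus 3 SD, and starting fluorescence ratio within library mean plus 5 SD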;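 also: higher score means more depolarization so channel activation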
TRPC4 spec 2 – mouse TRPC4 off-target activity of TRPC6 inhibitors, second screen | shares compounds with TRPC6 inhibitor | HEK293 TRPC4/MOR, membrane potential dye fluorescence; channel activated by saturating DAMGO dose | inhibition, % at 10 µM | 920 tested, 42% active;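 active = compounds whose fluorescence signal differed from control wells by over 3 SD, either direction, in both duplicate plates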
TRPC4 spec – tests whether TRPC6 inhibitors also affect mouse TRPC4; shares compounds with TRPC6 inhibitor; HEK293 TRPC4/mu-opioid, membrane potential fluorescence; activity change, negative = inhibition, % at 10 µM; 920 tested, 61% active; AID 2777;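 active = rise or fall in signal beyond 3 SD of buffer-only wells in both replicate plates, either sign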;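 also: integrated kinetic ratio of fluorescence range over baseline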
HEK293 MPD ctr 2-1 – second check of TRPC6 inhibitor effects in parental HEK293 cells; parental HEK293 membrane potential dye fluorescence; maximal acetylcholine challenge after compound addition; signal change vs control, % at 10 µM; AID 2779; shares compounds with TRPC6 inhibitor; 920 tested, 31% active;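 active = membrane potential signal moving either way by over 3 SD of the maximum-effect control, in both duplicate plates, meaning non-specific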
HEK293 MPD ctr-1 – parental HEK293 nonspecific activity of TRPC6 inhibitors | AID 2780 | 920 tested, 60% active | shares compounds with TRPC6 inhibitor | membrane potential signal change, % at 10 µM | parental HEK293 membrane potential dye fluorescence;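 active = membrane potential signal shifting up or down by more than 3 SD of buffer-only wells, on both duplicate plates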
HEK293 MPD ctr-2 – checks TRPC6 modulator effects in parental HEK293 cells | AID 488924 | shares compounds with TRPC6 inhibitor | 2,400 tested, 51% active | membrane potential dye fluorescence | membrane potential signal change, % at 10 µM;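 active = membrane potential signal moves up or down beyond 5 SD from buffer-only wells, on both duplicate plates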
HEK293 MPD ctr 2-2 – second counter-screen for TRPC6 modulators: effect in parental HEK293 cells; 2,400 tested, 14% active; inhibition, % at 10 µM; shares compounds with TRPC6 inhibitor; AID 488926; membrane potential dye fluorescence; after compound, maximal acetylcholine stimulation;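 active = membrane potential signal drops by more than 5 SD from the mean control signal, in both duplicate plates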;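 also: plate controls were acetylcholine ECmax control wells for no effect and buffer only wells for full effect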
TRPC4 ctr mod – mouse TRPC4 off-target activity of TRPC6 modulators; shares compounds with TRPC6 inhibitor; HEK293 TRPC4/mu-opioid, membrane potential fluorescence; AID 488927; 2,400 tested, 69% active; percent change from control (negative = decrease, positive = increase), % at 10 µM;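 active = membrane potential signal moved up or down beyond 5 SD of buffer control wells, in both duplicate plates, actives on both sides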;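 also: plate controls were assay buffer wells for no effect and DAMGO maximal-effect wells for full effect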
TRPC4 ctr inh 2 – second check of whether TRPC6 modulators also affect mouse TRPC4 | shares compounds with TRPC6 inhibitor | HEK293 TRPC4/mu-opioid, membrane potential dye fluorescence; stimulated with maximal-effect DAMGO | inhibition, % at 10 µM | 2,400 tested, 55% active;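 active = drop in membrane potential signal beyond 5 SD of the control wells in both duplicate plates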;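 also: TRPC4 counter screen for TRPC6 hits run under conditions tuned for TRPC6 not TRPC4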
TRPC6 block conf – mouse TRPC6 inhibitor confirmation; shares compounds with TRPC6 inhibitor; HEK293-TRPC6, membrane potential dye, ACh-evoked depolarization; inhibition, % at 10 µM; 3,300 tested, 43% active;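 active = fluorescence ratio falls more than 5 SD below the full-stimulation control mean, in both duplicate runs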;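 also: integrated fluorescence ratio of peak minus minimum over baseline after agonist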
TRPC6 act conf – mouse TRPC6 activator confirmation; shares compounds with TRPC6 inhibitor; activation, % at 10 µM; HEK293-TRPC6 membrane potential dye fluorescence, FDSS; 2,800 tested, 11% active;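 active = ratio signal rise beyond 5 SD above unstimulated control wells' mean, seen in both duplicate runs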;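 also: plate controls were buffer EC0 wells for no effect and acetylcholine ECmax response for full effect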
* = called active by the depositor; i = inactive; nt = no result given; + = active, no number. This is a sample that favours compounds with a hit; in the whole collection about 2.3% have one here.

SMILES	TRPC6 inhibitor	TRPC4 potent	TRPC4 block	TRPC4 agonist	TRPC6 activator	HEK293 MPD ctr-2	HEK293 MPD ctr 2-2	TRPC4 ctr mod	TRPC4 ctr inh 2	TRPC6 block conf	TRPC6 act conf	others
CN1CCN(c2ccc(NC(=O)COc3ccccc3)cc2Cl)CC1	i	i	i	i	i	nt	nt	nt	nt	nt	nt
CCOc1ccc(Nc2cc(C)nc3ccc(C)cc23)cc1	-6.4*	i	i	i	i	-135%*	i	-29%*	58%*	50%*	i
C=CCOc1ccccc1CN1CCN(CCc2ccccc2)C(CCO)C1 (stereo not drawn)	i	i	i	i	i	nt	nt	nt	nt	nt	nt
Cc1ccc(OCC(O)CN2CCOCC2)cc1 (stereo not drawn)	i	i	i	i	i	nt	nt	nt	nt	nt	nt
Cc1ccc(C(=O)Nc2cccc(C(=O)N/N=C/c3ccc(F)cc3)c2)cc1	-6*	i	i	i	i	i	i	i	i	i	i
Cc1ccc(C)c(NC(=O)C(NCC(C)(C)N2CCOCC2)c2ccccc2)c1 (stereo not drawn)	-6.7*	i	i	i	i	nt	nt	nt	nt	i	nt	TRPC4 spec 2=i;TRPC4 spec=5.2%*;HEK293 MPD ctr 2-1=i;HEK293 MPD ctr-1=7.3%*
CC(C)c1ccc(S(=O)(=O)N2CCN(C(=O)c3ccco3)CC2)cc1	-11*	i	i	i	12*	i	i	12%*	i	106%*	122%*
Cc1sc2cc(-c3cccc([N+](=O)[O-])c3)c(-c3cccc([N+](=O)[O-])c3)c[n+]2c1C	-6.7*	i	i	i	i	-332%*	96%*	-54%*	66%*	74%*	i
COC(=O)[C@@H]1CC[C@H](C)[C@@H](c2ccc(C)cc2)N1C(=O)c1ccc(/C=N/OCC[C@@H]2C=C[C@H](OC(C)=O)[C@@H](COC(C)=O)O2)cc1	i	i	i	i	i	nt	nt	nt	nt	nt	nt
O=C(c1ccccc1)c1ccc(OCC(O)CNC2CCCc3ccccc32)cc1 (stereo not drawn)	i	i	i	i	i	nt	nt	nt	nt	nt	nt
C=CCn1c(=N)n(CC(=O)c2ccc(Cl)cc2)c2ccccc21	-5.9*	i	i	i	i	i	i	36%*	93%*	58%*	nt
O=[N+]([O-])c1cccc(OCCN2CCC(Cc3ccccc3)CC2)c1	-8.4*	i	i	i	i	nt	nt	nt	nt	61%*	i	TRPC4 spec 2=33%*;TRPC4 spec=i;HEK293 MPD ctr 2-1=i;HEK293 MPD ctr-1=i
O=C(C1CCCN(Cc2ccc(F)cc2)C1)N1CCCCC1 (stereo not drawn)	i	i	i	i	i	nt	nt	nt	nt	nt	nt
Cc1cc(C)nc(/N=C(\N)N(Cc2ccccc2)Cc2ccccc2)n1	-7.5*	i	-7*	i	i	nt	nt	nt	nt	i	i	TRPC4 spec 2=40%*;TRPC4 spec=37%*;HEK293 MPD ctr 2-1=i;HEK293 MPD ctr-1=3.8%*
O=C(N1CCCC1)C12CC3CCC(CC(C3)C1)C2	i	i	i	i	i	nt	nt	nt	nt	nt	nt
COC(=O)c1cn(Cc2cc(OC)ccc2OC)cc(F)c1=O	-5.3*	i	i	i	i	i	i	i	i	i	i
COc1cc(CN2CCN(C(=O)c3cccc4ccccc34)CC2)cc(OC)c1OC	i	i	i	i	i	nt	nt	nt	nt	nt	nt
CCCCC(=O)NC(c1ccccc1)c1ccc2cccnc2c1O (stereo not drawn)	i	i	i	i	i	nt	nt	nt	nt	nt	nt
Cc1cc(Br)ccc1OCCCCNC(C)(C)C	i	i	i	i	i	nt	nt	nt	nt	nt	nt
Cc1cccc(NS(=O)(=O)c2cc(C(=O)N3CCN(C)CC3)ccc2C)c1	i	i	i	i	i	nt	nt	nt	nt	nt	nt
CCCCC1(C)OC(=O)C(=Cc2ccc(N(CC)CC)cc2)C(=O)O1 (stereo not drawn)	i	i	i	i	36*	+	i	186%*	i	i	368%*
CCCCN(C(=O)C1CC(=O)N(Cc2ccc(C)cc2)C1)c1c(N)n(CCCC)c(=O)[nH]c1=O (stereo not drawn)	i	i	i	i	i	nt	nt	nt	nt	nt	nt
O=C(Nc1cccnc1)C(Cc1ccccc1)n1cccc1 (stereo not drawn)	i	i	i	i	i	nt	nt	nt	nt	nt	nt
CC12CCC(=O)N1C(C(=O)Nc1cc(C(F)(F)F)ccc1N1CCOCC1)CS2 (stereo not drawn)	-5.5*	i	i	i	i	i	i	i	i	i	i
CN1C(=O)C(O)(C2CCCCCC2=O)c2ccccc21 (stereo not drawn)	i	i	i	i	i	nt	nt	nt	nt	nt	nt
SMILES	TRPC6 inhibitor	TRPC4 potent	TRPC4 block	TRPC4 agonist	TRPC6 activator	HEK293 MPD ctr-2	HEK293 MPD ctr 2-2	TRPC4 ctr mod	TRPC4 ctr inh 2	TRPC6 block conf	TRPC6 act conf	others
COc1ccc(CCn2nc(C)c([N+](=O)[O-])c2C)cc1	-5.2*	i	i	i	i	i	i	20%*	i	i	nt
CN(C)N(Cc1ccccc1)C(=O)C(O)(c1ccccc1)c1ccccc1	i	i	i	i	i	nt	nt	nt	nt	nt	nt
CCCCOc1ccc(Br)cc1/C(C)=N/NC1=NCCN1	-7.3*	i	i	i	i	nt	nt	nt	nt	i	i	TRPC4 spec 2=27%*;TRPC4 spec=15%*;HEK293 MPD ctr 2-1=233%*;HEK293 MPD ctr-1=8.4%*
COc1ccc(-n2c(SCC(=O)O)nc3sc4c(c3c2=O)CCCC4)cc1	i	i	i	i	i	nt	nt	nt	nt	nt	nt
COc1ccc(OC)c2c1cc(C(=O)N[C@H](C(=O)N1CCC(C(=O)O)CC1)C(C)C)n2C	i	i	i	i	i	nt	nt	nt	nt	nt	nt
Cc1cc(C)nc(NC(N)=NCCc2c[nH]c3ccccc23)n1	-5*	i	i	i	i	-222%*	i	-42%*	46%*	54%*	i

Source: PubChem
